Assay results published in the RNAGym collection of RNA variant scans (doi:10.1126/science.aae0568).
Fewer inactive variants are shown than the library holds.

B1: tRNA (parent)
chain: GUUCCGUUGGCGUAAUGGUAACGCGUCUCCCUCCUAAGGAGAAGACUGCGGGUUCGAGUCCCGUACGGAACG

Variants of: B1
Assay: yeast fitness relative to wild type (ratio to wild type); higher = fitter; tRNA-Arg(CCU), competitive growth, 37 C, YPD
In short: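 Start and end populations of a pooled competition were compared by 100-nucleotide paired-end sequencing of gene amplicons. The Saccharomyces cerevisiae strains carried tRNA-Arg(CCU) gene variants at the native genomic locus, synthesised with a 3% per-site mutation rate at 69 sites, and competed in YPD at 37°C for 24 hours in six parallel replicates. Darwinian fitness relative to wild type was based on the change in genotype frequencies. Genotypes required ≥ 100 starting reads, and estimates < 0.5 were set to 0.5.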
Variant GUUCCGUUGGCGUAACGGUAACGCGUCUCCCGCCUAAGGAGAAGACUGGGGGUUAGAGUCCCGUACGGAACG has a yeast fitness of no more than 0.5.
With GUUCCGUUGGCGUAACGGUAACGCGUCUCCCUCCAAAGGAGAAGACUGCGGGUUCGAGUCCCGUACGGAACG the yeast fitness was 0.74.
Work on GUUCCGUUGGCGUAACGGUAACGCGUCUCCCUCCAAAGGAGAAGACUGCGGGUUCGAGUCACGUACGGAUCG yielded a yeast fitness of 0.532.
Variant GUUCCGUUGGCGUAACGGUAACGCGUCUCCCUCCCAAGGAGAACACUGCGGGUUCGAGUCCCGUACGGAACG has a yeast fitness of no more than 0.5.
Work on GUUCCGUUGGCGUAACGGUAACGCGUCUCCCUCCCAAGGAGAAGACCGCGGGUUCGAGUCCCGUACGGAACG yielded a yeast fitness of no more than 0.5.
GUUCCGUUGGCGUAACGGUAACGCGUCUCCCUCCUAAGGAGAAGACCGCGUGUUCGAGUCCCGUACGGAACG gave a yeast fitness of no more than 0.5.
Work on GUUCCGUUGGCGUAACGGUAACGCGUCUCCCUCCUAAGGAGAAGACCGCGGGUUCGAGUCCCGGACGGAACG yielded a yeast fitness of no more than 0.5.
Work on GUUCCGUUGGCGUAACGGUAACGCGUCUCCCUCCUAAGGAGAAGACUGCGGGUCCGAGUCCCGUACGGAACG yielded a yeast fitness of 0.723.
GUUCCGUUGGCGUAACGGUAACGCGUCUCCCUCCUAAGGAGAAGACUGCGGGUCCGAGUCCCAUACGGAACG showed a yeast fitness of 0.501.
GUUCCGUUGGCGUAACGGUAACGCGUCUCCCUCCUAAGGAGAAGACUGCGGGUUCGAGACCCGUACCGAACG showed a yeast fitness of 0.675.
In the case of GUUCCGUUGGCGUAAGGGUAACGCGUCUCCCUCCUAAGGAGAAGACUGCGGGUUCGAGUCCCGUACGGAACG, the yeast fitness is reported as 1.
With GUUCCGUUGGCGUAAGGGUCGCGCGUCUCUCUCCUAAGGAGAAGACUGCGGGUUCGAGUCCCGUACGGAACG the yeast fitness was 0.579.
GUUCCGUUGGCGUAAGGGUCACGCGUCUCCCUCCUAAGGAGAAGACUGCGGGUUCGAGUUCCGUACGGAACG gave a yeast fitness of no more than 0.5.
Work on GUUCCGUUGGCGUAAGGGUCACGCAUCUCCCUCCUAAGGAGAUGACUGCAGGUUUGAGUCCCGUACGGAACG yielded a yeast fitness of no more than 0.5.
GUUCCGUUGGCGUAAGGGUACCGCGUCUCCCUCAUAAGGAGAAGACUGCGGGUUCGAGUCCCGUACGGAACG showed a yeast fitness of no more than 0.5.
GUUCCGUUGGCGUAAGGGUAUCGCGUCUCCCUCCUAAGGAGAAGAGUGCGGGUUCGAGUCCCGUACGGAACG showed a yeast fitness of no more than 0.5.
With GUUCCGUUGGCGUAAGGGUAACGCGUCUCCCUCCUGAGGAGAAGGCUGCGGGUUCGAGUCCCGUACGGAACG the yeast fitness was 0.745.
With GUUCCGUUGGCGUAAGGGUAACGCGUCUCCCUCCUACGGAGAAGACUGCGGGUUCGAGUCCCGUAAGGAACG the yeast fitness was no more than 0.5.
In the case of GUUCCGUUGGCGUAAGGGUAACGCGUCUCCCUCCUAGGGAGAAGACUGCGGGUUCGAGUCCCGUACGGAACG, the yeast fitness is reported as 0.673.
For GUUCCGUUGGCGUAAGGGUAACGCGUCUCCCUCCUAGGGAGAAGCCUGCGGGUUCGAGUCGCGUACGGCACG, the yeast fitness was no more than 0.5.
GUUCCGUUGGCGUAAGGGUAACGCGUCUCCCUCCUAUGGAGAAGACUGCGGGUUCGAGUCCCGUACGGAACG gave a yeast fitness of 0.618.
GUUCCGUUGGCGUAAGGGUAACGCGUCUCCCUCCUAUGGAGAAGACAGCGGUUUCGAGUCCCGUACGGAACG showed a yeast fitness of no more than 0.5.
For GUUCCGUUGGCGUAAGGGUAACGCGUCUCCCUCCUAAGGCGAAGACUGCGGGUUCGAGUCCCGUACGGAACG, the yeast fitness was 0.761.
Work on GUUCCGUUGGCGUAAGGGUAACGCGUCUCCCUCCUAAGGAGCAGACCGCGGGUUCGAGUCCCGUACGGAACG yielded a yeast fitness of 0.676.
With GUUCCGUUGGCGUAAGGGUAACGCGUCUCCCUCCUAAGGAGGAGACUGCGGGUUCGAGUCCCGUACGGAACG the yeast fitness was 0.78.
Variant GUUCCGUUGGCGUAAGGGUAACGCGUCUCCCUCCUAAGGAGGAGACUGCGGGUUCGAGUCCCGUACGGCGCG has a yeast fitness of no more than 0.5.
Work on GUUCCGUUGGCGUAAGGGUAACGCGUCUCCCUCCUAAGGAGUAGACUGCGGGUUCGAGUCCAGUACGGACCG yielded a yeast fitness of no more than 0.5.
Variant GUUCCGUUGGCGUAAGGGUAACGCGUCUCCCUCCUAAGGAGACGACUGCGGGUUCGAGUCCCGUACGGAACG has a yeast fitness of 0.919.
GUUCCGUUGGCGUAAGGGUAACGCGUCUCCCUCCUAAGGAGAUGACUGCCGGUUCGAGUCCCGUACAGAACG gave a yeast fitness of no more than 0.5.
With GUUCCGUUGGCGUAAGGGUAACGCGUCUCCCUCCUAAGGAGAAGGCUGCGGGUUCGAGUCCCGUAUGGAACG the yeast fitness was 0.771.
With GUUCCGUUGGCGUAAGGGUAACGCGUCUCCCUCCUAAGGAGAAGGCUGCGGGUUCGAGUCCCGUACCGAACG the yeast fitness was 0.63.
GUUCCGUUGGCGUAAGGGUAACGCGUCUCCCUCCUAAGGAGAAGUCUGCAGGUUCGAGUCCCGUAUGGAACG showed a yeast fitness of no more than 0.5.
GUUCCGUUGGCGUAAGGGUAACGCGUCUCCCUCCUAAGGAGAAGACUGCGGGUUCGGGUCCCGUACGGAACG gave a yeast fitness of 0.805.
Work on GUUCCGUUGGCGUAAGGGUAACGCGUCUCCCUCCUAAGGAGAAGACUGCGGGUUCGGGUCCGGUACGGAACG yielded a yeast fitness of no more than 0.5.
GUUCCGUUGGCGUAAGGGUAACGCGUCUCCCUCCUAAGGAGAAGACUGCGGGUUCGGGUCCCGUAUGGUACG gave a yeast fitness of no more than 0.5.
Variant GUUCCGUUGGCGUAAGGGUAACGCGUCUCCCUCCUAAGGAGAAGACUGCGGGUUCGAGUCCCGUCCGGAACG has a yeast fitness of 0.932.
GUUCCGUUGGCGUAAGGGUAACGCGUCUCCCUCCUAAGGAGAAGACUGCGGGUUCGAGUCCCGUGCGGAACG showed a yeast fitness of 0.904.
For GUUCCGUUGGCGUAAGGGUAACGCGUCUCCCUCCUAAGGAGAAGACUGCGGGUUCGAGUCCCGUACGGCACG, the yeast fitness was 1.04.
